Laboratory results published in ChEMBL document CHEMBL1145781, “Synthesis and structure-activity relationships of 5-amino-6-fluoro-1-[(1R,2S)-2-fluorocyclopropan-1-yl]-8-methylquinolonecarboxylic acid antibacterials having fluorinated 7-[(3R)-3-(1-aminocyclopropan-1-yl)pyrrolidin-1-yl] substituents” (J Med Chem, 2003).
Converted amounts (≈) assume the structure as drawn.

Columns and labels:
[1] = system: Klebsiella pneumoniae; assay: Antibacterial activity was determined against Klebsiella pneumoniae type II strain after incubation at 37 degrees C for 18 h; type: functional
[2] = Mortality was determined after 50 mg/kg dose administered intravenously to 5-week old male mice at a speed of 0.2 mL/min counted on day 7 for total 5 mice; type: ADME, organism-based; parameters: dose 50 mg/kg, route intravenous; conditions: mouse, in vivo, iv
Outline: (§1)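 Male Slc:ddY mice, 5 weeks old. Compound dissolved in 0.1 N NaOH in saline at varied concentrations and given as a single IV injection at 0.2 mL/min, total volume 10 mL/kg body weight. Deaths counted on day 7 and reported as dead/tested.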

[3] = Toxicity was determined as presence of micronucleated reticulocytes (MNRET) in blood at 24 and 48 hr after 50 mg/kg dose administered intravenously to 5-week old male mice.; conditions: mouse, in vivo, iv
[4] = system: Staphylococcus epidermidis; assay: Antibacterial activity was determined against Staphylococcus epidermis 56500 strain after incubation at 37 degrees C for 18 h; type: functional
[5] = system: Pseudomonas aeruginosa; assay: Antibacterial activity was determined against Pseudomonas aeruginosa PAO1 strain after incubation at 37 degrees C for 18 h; type: functional
[6] = Mortality was determined after 150 mg/kg dose administered intravenously to 5-week old male mice at a speed of 0.2 mL/min counted on day 7 for total 2 mice; type: ADME, organism-based; parameters: dose 150 mg/kg, route intravenous; conditions: mouse, in vivo, iv; outline: as §1
[7] = Mortality was determined after 100 mg/kg dose administered intravenously to 5-week old male mice at a speed of 0.2 mL/min counted on day 7 for total 2 mice; type: ADME, organism-based; parameters: dose 100 mg/kg, route intravenous; conditions: mouse, in vivo, iv; outline: as §1
[8] = system: Escherichia coli; assay: Antibacterial activity was determined against Escherichia coli NIHJ strain after incubation at 37 degrees C for 18 h; type: functional
[9] = system: Streptococcus mitis; assay: Antibacterial activity was determined against Streptococcus mitis IID685 strain after incubation at 37 degrees C for 18 h; type: functional
[10] = Solubility was determined in water; type: physicochemical
[11] = system: Enterococcus faecalis; assay: Antibacterial activity was determined against Enterococcus faecalis ATCC 19433 strain after incubation at 37 degrees C for 18 h; type: functional; conditions: ATCC 19433, 18 h
[12] = system: Streptococcus pneumoniae; assay: Antibacterial activity was determined against Streptococcus pneumoniae J-24 strain after incubation at 37 degrees C for 18 h; type: functional
[13] = system: Streptococcus pyogenes; assay: Antibacterial activity was determined against Streptococcus pyogenes G-36 strain after incubation at 37 degrees C for 18 h; type: functional
[14] = system: Staphylococcus aureus; assay: Antibacterial activity was determined against Staphylococcus aureus FDA 209-P strain after incubation at 37 degrees C for 18 h; type: functional
[15] = Half life in lung was determined after intravenous administration to rats (n=4) at dose of 20 mg/kg; type: ADME, organism-based; parameters: dose 20 mg/kg, route intravenous; conditions: rat
[16] = system: Enterococcus sp.; assay: Antibacterial activity was determined against clinically isolated vancomycin-A resistant enterococci (VRE) strains (33 strains); type: functional
[17] = Serum concentration was determined after 5 min. of intravenous administration to rats (n=4) at dose of 20 mg/kg; type: ADME, organism-based; parameters: dose 20 mg/kg, route intravenous; conditions: rat
[18] = Total concentration in liver was determined after 6 hr of intravenous administration to rats (n=4) at dose of 20 mg/kg; type: ADME, organism-based; parameters: time < 6 hr, dose 20 mg/kg, route intravenous; conditions: rat
[19] = system: Rattus norvegicus; assay: Ratio of total concentration in serum to that of serum after 6 hr of intravenous administration to rats (n=4) at dose of 20 mg/kg; type: ADME, organism-based; parameters: dose 20 mg/kg, route intravenous; conditions: in vivo
[20] = system: Staphylococcus aureus; assay: Antibacterial activity was determined against clinically isolated Levofloxacin-methicillin resistant Staphylococcus aureus (LVFX-r MRSA) strains (74 strains); type: functional
[21] = system: Enterococcus sp.; assay: Antibacterial activity was determined against clinically isolated vancomycin-B resistant enterococci (VRE) strains (10 strains); type: functional
[22] = Ratio of total concentration in lung to that of serum after 6 hr of intravenous administration to rats (n=4) at dose of 20 mg/kg; type: ADME, organism-based; parameters: dose 20 mg/kg, route intravenous; conditions: rat
[23] = Kidney concentration was determined after 5 min. of intravenous administration to rats (n=4) at dose of 20 mg/kg; type: ADME, organism-based; parameters: dose 20 mg/kg, route intravenous; conditions: rat
[24] = system: Streptococcus pneumoniae; assay: Antibacterial activity was determined against clinically isolated penicillin resistant Streptococcus pneumoniae (PRSP) strains (50 strains); type: functional
[25] = Toxicity was determined as presence of micronucleated reticulocytes (MNRET) in blood at 24 and 48 h after 150 mg/kg dose administered intravenously to 5-week old male mice; negative.; type: organism-based; parameters: dose 150 mg/kg, route intravenous; conditions: mouse, in vivo, iv
[26] = Total concentration in lung was determined after 6 hr of intravenous administration to rats (n=4) at dose of 20 mg/kg; type: ADME, organism-based; parameters: time < 6 hr, dose 20 mg/kg, route intravenous; conditions: rat
[27] = Total concentration in serum was determined after 6 hr of intravenous administration to rats (n=4) at dose of 20 mg/kg; type: ADME, organism-based; parameters: time < 6 hr, dose 20 mg/kg, route intravenous; conditions: rat
[28] = Ratio of total concentration in kidney to that of serum after 6 hr of intravenous administration to rats (n=4) at dose of 20 mg/kg; type: ADME, organism-based; parameters: dose 20 mg/kg, route intravenous; conditions: rat
[29] = Half life in liver was determined after intravenous administration to rats (n=4) at dose of 20 mg/kg; type: ADME, organism-based; parameters: dose 20 mg/kg, route intravenous; conditions: rat
[30] = Total concentration in kidney was determined after 6 hr of intravenous administration to rats (n=4) at dose of 20 mg/kg; type: ADME, organism-based; parameters: time < 6 hr, dose 20 mg/kg, route intravenous; conditions: rat
[31] = Half life in serum was determined after intravenous administration to rats (n=4) at dose of 20 mg/kg; type: ADME, organism-based; parameters: dose 20 mg/kg, route intravenous; conditions: rat
[32] = Mortality was determined after 150 mg/kg dose administered intravenously to 5-week old male mice at a speed of 0.2 mL/min counted on day 7 for total 5 mice; type: ADME, organism-based; parameters: dose 150 mg/kg, route intravenous; conditions: mouse, in vivo, iv; outline: as §1
[33] = Ratio of total concentration in liver to that of serum after 6 hr of intravenous administration to rats (n=4) at dose of 20 mg/kg; type: ADME, organism-based; parameters: dose 20 mg/kg, route intravenous; conditions: rat
[34] = Liver concentration was determined after 5 min. of intravenous administration to rats (n=4) at dose of 20 mg/kg; type: ADME, organism-based; parameters: dose 20 mg/kg, route intravenous; conditions: rat
[35] = Half life in kidney was determined after intravenous administration to rats (n=4) at dose of 20 mg/kg; type: ADME, organism-based; parameters: dose 20 mg/kg, route intravenous; conditions: rat
[36] = Lung concentration was determined after 5 min. of intravenous administration to rats (n=4) at dose of 20 mg/kg; type: ADME, organism-based; parameters: dose 20 mg/kg, route intravenous; conditions: rat

SMILES: Cc1c(N2CC[C@@H]([C@H](C)N)C2)c(F)c(N)c2c(=O)c(C(=O)O)cn([C@@H]3C[C@@H]3F)c12
- MIC [1]: 0.025 µg/mL (≈ 0.0615 µM)
- Dead [2]: 1
- Toxicity [3]: Toxic
- MIC [4]: ≤ 0.003 µg/mL
- MIC [5]: 0.05 µg/mL (≈ 0.123 µM)
- Dead [6]: 2
- Dead [7]: 2
- MIC [8]: ≤ 0.003 µg/mL
- MIC [9]: ≤ 0.003 µg/mL
- solubility [10]: 95 µg/mL (≈ 234 µM)
- MIC [11]: 0.025 µg/mL (≈ 0.0615 µM)
- MIC [12]: ≤ 0.003 µg/mL
- MIC [13]: ≤ 0.003 µg/mL
- MIC [14]: ≤ 0.003 µg/mL

SMILES: Cc1c(N2C[C@@H](F)[C@@H](C3(N)CC3)C2)c(F)c(N)c2c(=O)c(C(=O)O)cn([C@@H]3C[C@@H]3F)c12 [DQ-113]
- MIC [1]: 0.013 µg/mL (≈ 0.0298 µM)
- half-life [15]: 0.9 h
- MIC50 [16]: 0.25 µg/mL (≈ 0.573 µM)
- MIC90 [16]: 2 µg/mL (≈ 4.58 µM)
- concentration at 5 min [17]: 11100 ng/mL
- MIC [4]: ≤ 0.003 µg/mL
- AUC at 6 h [18]: 36000 ng·h/mL
- Ratio [19]: 1
- MIC50 [20]: 0.12 µg/mL (≈ 0.275 µM)
- MIC90 [20]: 0.5 µg/mL (≈ 1.15 µM)
- MIC50 [21]: 0.25 µg/mL (≈ 0.573 µM)
- MIC90 [21]: 0.25 µg/mL (≈ 0.573 µM)
- Kp at 6 h [22]: 4.1
- MIC [5]: 0.39 µg/mL (≈ 0.894 µM)
- concentration at 5 min [23]: 33700 ng/mL
- MIC50 [24]: ≤ 0.008 µg/mL
- MIC90 [24]: 0.015 µg/mL (≈ 0.0344 µM)
- Toxicity [25]: Non-toxic
- AUC at 6 h [26]: 37900 ng·h/mL
- MIC [8]: ≤ 0.003 µg/mL
- AUC at 6 h [27]: 9300 ng·h/mL
- Kp at 6 h [28]: 3.7
- MIC [9]: ≤ 0.003 µg/mL
- half-life [29]: 1.3 h
- AUC at 6 h [30]: 34800 ng·h/mL
- solubility [10]: 291 µg/mL (≈ 667 µM)
- MIC [11]: 0.025 µg/mL (≈ 0.0573 µM)
- MIC [12]: ≤ 0.003 µg/mL
- half-life [31]: 1.1 h
- MIC [13]: ≤ 0.003 µg/mL
- Dead [32]: 0
- Kp at 6 h [33]: 3.9
- concentration at 5 min [34]: 46200 ng/mL
- half-life [35]: 1.3 h
- concentration at 5 min [36]: 22000 ng/mL
- MIC [14]: ≤ 0.003 µg/mL
